{"source": "ChEMBL document CHEMBL1287652", "about": "“QSAR modeling, synthesis and bioassay of diverse leukemia RPMI-8226 cell line active agents” (2010)", "format_in_all_cases": "functional", "key": {"TK-10": {"system": "TK-10", "assay": "Antitumor activity against human TK10 cells after 48 hrs by sulforhodamine B assay", "conditions": "TK-10, 48 h", "procedure,_shortened": "(§1)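 Cells grown in RPMI-1640 with 5% FBS and 2 mM glutamine, plated and preincubated 24 h; time-zero plates TCA-fixed. Five-level serial dilutions added, 48 h at 37 °C. TCA fixation, SRB staining, absorbance 515 nm. GI50 derived from [(Ti−Tz)/(C−Tz)]×100 = 50; TGI is concentration giving 100% growth inhibition.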"}, "SR": {"system": "SR", "assay": "Antitumor activity against human SR cells after 48 hrs by sulforhodamine B assay", "procedure,_shortened": "(§2)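 Cells were cultured in RPMI-1640 (5% FBS, 2 mM L-glutamine), pre-incubated for 24 h with time-zero plates TCA-fixed, then exposed for 48 h to five serial dilutions. The SRB read-out at 515 nm used time-zero, control and test absorbances. GI50 solves [(Ti−Tz)/(C−Tz)]×100 = 50 (net protein increase). TGI is the concentration giving 100% growth inhibition.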"}, "MDA-MB-435": {"system": "MDA-MB-435", "assay": "Antitumor activity against human MDA-MB-435 cells after 48 hrs by sulforhodamine B assay", "conditions": "MDA-MB-435, 48 h", "procedure,_shortened": "(§3)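 Cells were grown in RPMI-1640 with 5% FBS and 2 mM L-glutamine, plated at 5000–40,000 cells/well, and preincubated for 24 h. A time-zero plate was TCA-fixed. Compounds were added from DMSO stock at five concentrations for 48 h at 37 °C. Cells were fixed with TCA (adherent 10%, suspension 16%) and stained with SRB, and A515 was read. GI50 and TGI were calculated from Tz, control and test absorbances.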"}, "RXF 393": {"system": "RXF 393", "assay": "Antitumor activity against human RXF393 cells after 48 hrs by sulforhodamine B assay", "conditions": "RXF 393, 48 h", "procedure,_shortened": "as §2"}, "EKVX": {"system": "EKVX", "assay": "Antitumor activity against human EKVX cells after 48 hrs by sulforhodamine B assay", "procedure,_shortened": "as §3"}, "U-251": {"system": "U-251", "assay": "Antitumor activity against human U251 cells after 48 hrs by sulforhodamine B assay", "conditions": "U-251, 48 h", "procedure,_shortened": "as §1"}, "OVCAR-5": {"system": "OVCAR-5", "assay": "Antitumor activity against human OVCAR5 cells after 48 hrs by sulforhodamine B assay", "conditions": "OVCAR-5, 48 h", "procedure,_shortened": "as §2"}, "SN12C": {"system": "SN12C", "assay": "Antitumor activity against human SN12C cells after 48 hrs by sulforhodamine B assay", "procedure,_shortened": "as §2"}, "[1]": {"assay": "Antitumor activity against human Hs 578T cells after 48 hrs by sulforhodamine B assay", "procedure,_shortened": "as §3"}, "HL-60(TB)": {"system": "HL-60(TB)", "assay": "Antitumor activity against human HL-60(TB) cells after 48 hrs by sulforhodamine B assay", "conditions": "HL-60, 48 h", "procedure,_shortened": "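NCI panel screen. Cells were grown in RPMI-1640 with 5% FBS and 2 mM L-glutamine, seeded at 5000–40,000 cells/well depending on doubling time, and preincubated 24 h at 37 °C in 5% CO2. Compound was diluted from a DMSO concentrate to five levels and given for 48 h. Settled cells were fixed with TCA (final 16%), stained with 0.4% SRB, and read at 515 nm. GI50 was taken from [(Ti−Tz)/(C−Tz)]×100 = 50.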"}, "SK-MEL-28": {"system": "SK-MEL-28", "assay": "Antitumor activity against human SK-MEL-28 cells after 48 hrs by sulforhodamine B assay", "conditions": "SK-MEL-28, 48 h", "procedure,_shortened": "as §2"}, "[2]": {"assay": "Antitumor activity against human […] cells after 48 hrs by sulforhodamine B assay", "conditions": "RPMI-8226, 48 h", "procedure,_shortened": "as §2"}, "A498": {"system": "A498", "assay": "Antitumor activity against human A498 cells after 48 hrs by sulforhodamine B assay", "conditions": "A498, 48 h", "procedure,_shortened": "as §3"}, "ACHN": {"system": "ACHN", "assay": "Antitumor activity against human ACHN cells after 48 hrs by sulforhodamine B assay", "procedure,_shortened": "as §3"}, "DU-145": {"system": "DU-145", "assay": "Antitumor activity against human DU145 cells after 48 hrs by sulforhodamine B assay", "conditions": "DU-145, 48 h", "procedure,_shortened": "as §3"}, "HOP-92": {"system": "HOP-92", "assay": "Antitumor activity against human HOP92 cells after 48 hrs by sulforhodamine B assay", "conditions": "HOP-92, 48 h", "procedure,_shortened": "as §3"}, "SK-OV-3": {"system": "SK-OV-3", "assay": "Antitumor activity against human SKOV3 cells after 48 hrs by sulforhodamine B assay", "conditions": "SK-OV-3, 48 h", "procedure,_shortened": "as §2"}, "NCI/ADR-RES": {"system": "NCI/ADR-RES", "assay": "Antitumor activity against human NCI/ADR-RES cells after 48 hrs by sulforhodamine B assay", "procedure,_shortened": "as §2"}, "MDA-MB-231": {"system": "MDA-MB-231", "assay": "Antitumor activity against human MDA-MB-231 cells after 48 hrs by sulforhodamine B assay", "conditions": "MDA-MB-231, 48 h", "procedure,_shortened": "as §3"}, "IGROV-1": {"system": "IGROV-1", "assay": "Antitumor activity against human IGROV1 cells after 48 hrs by sulforhodamine B assay", "conditions": "IGROV-1, 48 h", "procedure,_shortened": "as §3"}, "HOP-62": {"system": "HOP-62", "assay": "Antitumor activity against human HOP62 cells after 48 hrs by sulforhodamine B assay", "conditions": "HOP-62, 48 h", "procedure,_shortened": "as §3"}, "HCT-116": {"system": "HCT-116", "assay": "Antitumor activity against human HCT116 cells after 48 hrs by sulforhodamine B assay", "conditions": "HCT-116, 48 h", "procedure,_shortened": "as §3"}, "NCI-H322M": {"system": "NCI-H322M", "assay": "Antitumor activity against human NCI-H322M cells after 48 hrs by sulforhodamine B assay", "procedure,_shortened": "as §2"}, "COLO 205": {"system": "COLO 205", "assay": "Antitumor activity against human COLO205 cells after 48 hrs by sulforhodamine B assay", "conditions": "COLO 205, 48 h", "procedure,_shortened": "as §3"}, "A549": {"system": "A549", "assay": "Antitumor activity against human A549 cells after 48 hrs by sulforhodamine B assay", "conditions": "A549, 48 h", "procedure,_shortened": "as §3"}}}
{"smiles": "COc1ccc(NC(=O)Nc2ccccc2OCCCOc2ccccc2NC(=O)Nc2ccc(OC)cc2)cc1", "values": [{"measurement": "GI50", "setting": "TK-10", "result": 4, "unit": "µM"}, {"measurement": "TGI", "setting": "TK-10", "result": 49.7, "unit": "µM"}, {"measurement": "GI50", "setting": "SR", "result": 0.2, "unit": "µM"}, {"measurement": "TGI", "setting": "SR", "result": 4, "unit": "µM"}, {"measurement": "GI50", "setting": "MDA-MB-435", "result": "> 100", "unit": "µM"}, {"measurement": "TGI", "setting": "MDA-MB-435", "result": "> 100", "unit": "µM"}, {"measurement": "TGI", "setting": "RXF 393", "result": "> 100", "unit": "µM"}, {"measurement": "GI50", "setting": "EKVX", "result": 10.5, "unit": "µM"}, {"measurement": "TGI", "setting": "EKVX", "result": "> 100", "unit": "µM"}, {"measurement": "GI50", "setting": "U-251", "result": 3.7, "unit": "µM"}, {"measurement": "TGI", "setting": "U-251", "result": 28.8, "unit": "µM"}, {"measurement": "GI50", "setting": "OVCAR-5", "result": "> 100", "unit": "µM"}, {"measurement": "TGI", "setting": "OVCAR-5", "result": "> 100", "unit": "µM"}, {"measurement": "GI50", "setting": "SN12C", "result": "> 100", "unit": "µM"}, {"measurement": "TGI", "setting": "SN12C", "result": "> 100", "unit": "µM"}, {"measurement": "GI50", "setting": "[1]", "result": "> 100", "unit": "µM"}, {"measurement": "TGI", "setting": "[1]", "result": "> 100", "unit": "µM"}, {"measurement": "GI50", "setting": "HL-60(TB)", "result": 26.7, "unit": "µM"}, {"measurement": "TGI", "setting": "HL-60(TB)", "result": 68, "unit": "µM"}, {"measurement": "GI50", "setting": "SK-MEL-28", "result": "> 100", "unit": "µM"}, {"measurement": "TGI", "setting": "SK-MEL-28", "result": "> 100", "unit": "µM"}, {"measurement": "GI50", "setting": "[2]", "result": 58.3, "unit": "µM"}, {"measurement": "TGI", "setting": "[2]", "result": "> 100", "unit": "µM"}, {"measurement": "GI50", "setting": "A498", "result": 16, "unit": "µM"}, {"measurement": "TGI", "setting": "A498", "result": 72.9, "unit": "µM"}, {"measurement": "GI50", "setting": "ACHN", "result": "> 100", "unit": "µM"}, {"measurement": "TGI", "setting": "ACHN", "result": "> 100", "unit": "µM"}, {"measurement": "GI50", "setting": "DU-145", "result": "> 100", "unit": "µM"}, {"measurement": "TGI", "setting": "DU-145", "result": "> 100", "unit": "µM"}, {"measurement": "GI50", "setting": "HOP-92", "result": 2.7, "unit": "µM"}, {"measurement": "TGI", "setting": "HOP-92", "result": 8.6, "unit": "µM"}, {"measurement": "GI50", "setting": "SK-OV-3", "result": 5, "unit": "µM"}, {"measurement": "TGI", "setting": "SK-OV-3", "result": "> 100", "unit": "µM"}, {"measurement": "GI50", "setting": "NCI/ADR-RES", "result": "> 100", "unit": "µM"}, {"measurement": "TGI", "setting": "NCI/ADR-RES", "result": "> 100", "unit": "µM"}, {"measurement": "GI50", "setting": "MDA-MB-231", "result": 8.8, "unit": "µM"}, {"measurement": "TGI", "setting": "MDA-MB-231", "result": "> 100", "unit": "µM"}, {"measurement": "GI50", "setting": "IGROV-1", "result": "> 100", "unit": "µM"}, {"measurement": "TGI", "setting": "IGROV-1", "result": "> 100", "unit": "µM"}, {"measurement": "GI50", "setting": "HOP-62", "result": 3.3, "unit": "µM"}, {"measurement": "TGI", "setting": "HOP-62", "result": 9.4, "unit": "µM"}, {"measurement": "GI50", "setting": "HCT-116", "result": 5.3, "unit": "µM"}, {"measurement": "TGI", "setting": "HCT-116", "result": "> 100", "unit": "µM"}, {"measurement": "GI50", "setting": "NCI-H322M", "result": "> 100", "unit": "µM"}, {"measurement": "TGI", "setting": "NCI-H322M", "result": "> 100", "unit": "µM"}, {"measurement": "GI50", "setting": "COLO 205", "result": 14.3, "unit": "µM"}, {"measurement": "TGI", "setting": "COLO 205", "result": "> 100", "unit": "µM"}, {"measurement": "GI50", "setting": "A549", "result": "> 100", "unit": "µM"}, {"measurement": "TGI", "setting": "A549", "result": "> 100", "unit": "µM"}]}
